Experimental data taken from ChEMBL document CHEMBL1137569, “Pharmacomodulations around the 4-oxo-1,4-dihydroquinoline-3-carboxamides, a class of potent CB2-selective cannabinoid receptor ligands: consequences in receptor affinity and functionality” (J Med Chem, 2007).

Assays:
Cannabinoid receptor 2 [1] = biological target: T1, Cannabinoid receptor 2 (Homo sapiens, UniProt P34972); assay: Displacement of [3H]SR-141716A from human CB2 receptor expressed in CHO cells at 10 uM; assay type: cell-based
T1 sequence (P34972 whole entry): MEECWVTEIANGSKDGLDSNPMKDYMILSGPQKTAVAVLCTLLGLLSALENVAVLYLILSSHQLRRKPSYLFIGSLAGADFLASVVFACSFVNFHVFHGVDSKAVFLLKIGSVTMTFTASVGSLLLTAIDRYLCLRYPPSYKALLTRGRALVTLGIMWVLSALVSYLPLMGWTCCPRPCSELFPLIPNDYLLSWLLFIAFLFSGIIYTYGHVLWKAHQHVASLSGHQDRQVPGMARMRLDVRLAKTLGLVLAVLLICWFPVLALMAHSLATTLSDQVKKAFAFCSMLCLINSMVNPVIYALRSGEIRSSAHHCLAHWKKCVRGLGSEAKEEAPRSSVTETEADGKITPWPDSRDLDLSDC

Cannabinoid receptor 2 [2] = biological target: T1, Cannabinoid receptor 2; assay: Displacement of [3H]CP-55940 from human CB2 receptor expressed in CHO cells; assay type: cell-based; parameters: concentration or dose not given beside the values
How it was run: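 Competitive radioligand binding on membranes from CHO cells expressing hCB2, with [3H]-CP-55,940 as tracer. Compounds were first screened at 10 µM. Ki at CB2 was then determined for those displacing more than 60% of specific binding.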

Cannabinoid receptor 2 [3] = biological target: T1, Cannabinoid receptor 2; assay: Inhibition of human CB2 receptor expressed in CHO cells; assay type: cell-based
Cannabinoid receptor 2 [4] = biological target: T1, Cannabinoid receptor 2; assay: Activity at human CB2 receptor expressed in CHO cells assessed as stimulated [35S]GTP-gamma-S binding relative to control; assay type: functional, cell-based; parameters: concentration or dose not given beside the values
[5] = biological target: Cannabinoid receptor 1 (Homo sapiens) (UniProt P21554); assay: Displacement of [3H]SR-141716A from human CB1 receptor expressed in CHO cells at 10 uM; assay type: cell-based
Chain of Cannabinoid receptor 1 (Homo sapiens) (P21554 whole entry): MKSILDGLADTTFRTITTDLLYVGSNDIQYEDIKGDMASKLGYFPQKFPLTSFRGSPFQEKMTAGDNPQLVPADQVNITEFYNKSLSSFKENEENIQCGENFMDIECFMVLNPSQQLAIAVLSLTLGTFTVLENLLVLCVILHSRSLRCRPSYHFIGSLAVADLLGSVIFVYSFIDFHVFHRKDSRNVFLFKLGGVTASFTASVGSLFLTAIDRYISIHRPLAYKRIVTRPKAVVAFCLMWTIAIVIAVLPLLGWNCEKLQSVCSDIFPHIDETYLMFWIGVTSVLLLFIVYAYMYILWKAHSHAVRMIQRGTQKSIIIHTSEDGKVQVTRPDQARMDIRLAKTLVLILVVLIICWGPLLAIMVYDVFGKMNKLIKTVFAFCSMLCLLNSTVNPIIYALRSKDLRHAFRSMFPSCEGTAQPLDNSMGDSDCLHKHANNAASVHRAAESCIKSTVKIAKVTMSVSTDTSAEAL
How it was run: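 Single-concentration (10 µM) competition screen on membranes from CHO cells expressing hCB1, with [3H]SR-141716A as radioligand. Read-out is percent displacement of the radioligand from its binding site.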

Work on O=C(c1cn(Cc2ccc(F)cc2)c2ccccc2c1=O)c1cccc2ccccc12 yielded an Activity (Cannabinoid receptor 2 [1]) of 70%, an Activity (Cannabinoid receptor 2 [2]) of 112% and a Ki (Cannabinoid receptor 2 [3]) of 225 nM.

CCCCCn1c(C)c(C(=O)NC23CC4CC(C)(CC(C)(C4)C2)C3)c(=O)c2ccccc21 gave an Activity (Cannabinoid receptor 2 [2]) of 96.7%, a Ki (Cannabinoid receptor 2 [3]) of 200 nM and an Activity (Cannabinoid receptor 2 [4]) of 128%.

In the case of CCCCCn1cc(C(=O)c2cccc3ccccc23)c(=O)c2ccccc21, the Activity [5] is reported as 56%, the Activity (Cannabinoid receptor 2 [2]) is reported as 97% and the Ki (Cannabinoid receptor 2 [3]) is reported as 154 nM.

For CC12CC3CC(C)(C1)CC(NC(=O)c1cn(CCCc4ccccc4)c4ccccc4c1=O)(C3)C2, the Activity (Cannabinoid receptor 2 [2]) was 101%, the Ki (Cannabinoid receptor 2 [3]) was 160 nM and the Activity (Cannabinoid receptor 2 [4]) was 98.8%.

With CC12CC3CC(C)(C1)CC(NC(=O)c1cn(CCc4ccccc4)c4ccccc4c1=O)(C3)C2 the Activity (Cannabinoid receptor 2 [2]) was 95.8%, the Ki (Cannabinoid receptor 2 [3]) was 333 nM and the Activity (Cannabinoid receptor 2 [4]) was 141%.

Compound CCCCCn1cc(C(=O)NCC23CC4CC(CC(C4)C2)C3)c(=O)c2ccccc21 has an Activity (Cannabinoid receptor 2 [2]) of 87.2%, a Ki (Cannabinoid receptor 2 [3]) of 50.6 nM and an Activity (Cannabinoid receptor 2 [4]) of 155%.

With CCCCCn1nc(C(=O)NC23CC4CC(C)(CC(C)(C4)C2)C3)c(=O)c2ccccc21 the Activity (Cannabinoid receptor 2 [2]) was 94.6%, the Ki (Cannabinoid receptor 2 [3]) was 93 nM and the Activity (Cannabinoid receptor 2 [4]) was 109%.

With CCCCCn1cc(C(=O)NC23CC4CC(C)(CC(C)(C4)C2)C3)c(=O)c2cccc(Cl)c21 the Activity (Cannabinoid receptor 2 [2]) was 98.7%, the Ki (Cannabinoid receptor 2 [3]) was 27.4 nM and the Activity (Cannabinoid receptor 2 [4]) was 187%.

For CCCCCn1cc(C(=O)NC23CC4CC(C)(CC(C)(C4)C2)C3)c(=O)c2cccnc21, the Activity (Cannabinoid receptor 2 [2]) was 102%, the Ki (Cannabinoid receptor 2 [3]) was 23.5 nM and the Activity (Cannabinoid receptor 2 [4]) was 124%.
